Reference: ChEMBL document CHEMBL4152296, “Synthesis, biological evaluation and molecular modeling of novel azaspiro dihydrotriazines as influenza virus inhibitors targeting the host factor dihydrofolate reductase (DHFR)” (Eur J Med Chem, 2018)
Active and inactive are the calls of the source. No cut-off for these calls is given here.

Experiments:
Influenza A virus = test: Antiviral activity against Influenza A virus (A/Puerto Rico/8/34(H1N1)) infected in MDCK cells assessed as protection against virus-induced reduction in cell viability after 3 to 6 days by MTS assay; type: functional, organism-based; settings: A/Puerto Rico/8/1934(H1N1)
In short: (§1)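 MDCK cells seeded at 9000/well and infected one day later (semiconfluent) with 100 CCID50 virus. Medium was FCS-free Ultra MDCK with 2 μg/mL TPCK-trypsin. Serial five-fold compound dilutions (top 100 μM) were added with the virus, followed by 3–6 days at 35 °C. MTS read-out gave % protection versus virus and mock controls. EC50 was interpolated from semi-log curves; mean of two or three experiments.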

Influenza B virus = test: Antiviral activity against Influenza B virus B/Ned/537/05 infected in MDCK cells assessed as protection against virus-induced reduction in cell viability after 3 to 6 days by MTS assay; type: functional, organism-based; settings: B/Ned/537/05, MDCK; in short: as §1
[1] = Cytotoxicity against MDCK cells assessed as alterations in normal cell morphology measured after 3 to 6 days by microscopic analysis; type: cell-based, Canis lupus familiaris; settings: dog
In short: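 Uninfected MDCK cultures in FCS-free Ultra MDCK medium with trypsin received five-fold compound dilutions (up to […]) for 3–6 days at 35 °C. Microscopy scored morphology, and MCC was taken as the lowest concentration causing minimal rounding, shrinking or lysis.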

MDCK = test: Cytotoxicity against MDCK cells assessed as reduction in cell viability measured after 3 to 6 days by MTS assay; type: cell-based, Canis lupus familiaris; settings: dog
In short: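 Mock-infected MDCK plates were run in parallel (FCS-free Ultra MDCK medium with TPCK-trypsin) with serial five-fold dilutions up to […], 35 °C for 3–6 days. CC50 was interpolated from semi-log dose-response curves; mean of two or three experiments.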

[2] = tested on: Respiratory syncytial virus; test: Antiviral activity against Respiratory syncytial virus Long infected in human HeLa cells assessed as inhibition of virus-induced cytopathic effect after 3 to 6 days by MTS based microscopy; type: functional, organism-based
[3] = Cytotoxicity against human HeLa cells assessed as alterations in normal cell morphology measured after 3 to 6 days by microscopic analysis; type: cell-based
In short: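 Mock-infected HeLa cultures in 2% FCS medium received serial five-fold dilutions […] for 3–6 days at 37 °C. MCC was the lowest concentration giving microscopically visible minimal change in cell morphology (rounding, shrinking, lysis).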

Vero = test: Cytotoxicity against African green monkey Vero cells assessed as reduction in cell viability measured after 3 to 6 days by MTS assay; type: cell-based; settings: chlorocebus sabaeus
Human alphaherpesvirus 1 = test: Antiviral activity against Herpes simplex virus type 1 infected in human HEL299 cells assessed as inhibition of virus-induced cytopathic effect after 3 to 6 days by MTS assay; type: functional, organism-based
Human alphaherpesvirus 2 = test: Antiviral activity against Herpes simplex virus type 2 infected in human HEL299 cells assessed as inhibition of virus-induced cytopathic effect after 3 to 6 days by MTS assay; type: functional, organism-based
Vaccinia virus = test: Antiviral activity against Vaccinia virus infected in human HEL299 cells assessed as inhibition of virus-induced cytopathic effect after 3 to 6 days by MTS assay; type: functional, organism-based; settings: Orthopoxvirus vaccinia
Human adenovirus 2 = test: Antiviral activity against Human adenovirus type 2 infected in human HEL299 cells assessed as inhibition of virus-induced cytopathic effect after 3 to 6 days by MTS assay; type: functional, organism-based
[4] = tested on: Human immunodeficiency virus; test: Antiviral activity against HIV; type: functional, organism-based
Human coronavirus 229E = test: Antiviral activity against Human coronavirus 229E infected in human HEL299 cells assessed as inhibition of virus-induced cytopathic effect after 3 to 6 days by MTS assay; type: functional, organism-based
Human respirovirus 3 = test: Antiviral activity against Parainfluenza virus 3 infected in African green monkey Vero cells assessed as inhibition of virus-induced cytopathic effect after 3 to 6 days by MTS assay; type: functional, organism-based
[5] = tested on: Vesicular stomatitis virus; test: Antiviral activity against Vesicular stomatitis virus infected in human HEL299 cells assessed as inhibition of virus-induced cytopathic effect after 3 to 6 days by MTS assay; type: functional, organism-based
Sindbis virus = test: Antiviral activity against Sindbis virus infected in African green monkey Vero cells assessed as inhibition of virus-induced cytopathic effect after 3 to 6 days by MTS assay; type: functional, organism-based
Yellow fever virus = test: Antiviral activity against Yellow fever virus infected in African green monkey Vero cells assessed as inhibition of virus-induced cytopathic effect after 3 to 6 days by MTS assay; type: functional, organism-based
Punta Toro virus = test: Antiviral activity against Punta Toro virus infected in African green monkey Vero cells assessed as inhibition of virus-induced cytopathic effect after 3 to 6 days by MTS assay; type: functional, organism-based
Coxsackievirus B4 = test: Antiviral activity against Coxsackie B4 virus infected in human HeLa cells assessed as inhibition of virus-induced cytopathic effect after 3 to 6 days by MTS assay; type: functional, organism-based
[6] = tested on: Mammalian orthoreovirus 1; test: Antiviral activity against Reovirus-1 infected in African green monkey Vero cells assessed as inhibition of virus-induced cytopathic effect after 3 to 6 days by MTS assay; type: functional, organism-based

## CC(C)(C)OC(=O)N1CCC2(CC1)N=C(N)N=C(N)N2Cc1cccc(Cl)c1
Influenza A virus
  EC50: > 100 µM
Influenza B virus
  EC50: > 100 µM
[1]
  MCC: > 100 µM
MDCK
  CC50: > 100 µM
[2]
  EC50: > 100 µM
[3]
  MCC: > 100 µM
Vero
  Activity: Non-Toxic
Human alphaherpesvirus 1
  Activity: inactive
Human alphaherpesvirus 2
  Activity: inactive
Vaccinia virus
  Activity: inactive
Human adenovirus 2
  Activity: inactive
[4]
  Activity: inactive
Human coronavirus 229E
  Activity: inactive
Human respirovirus 3
  Activity: inactive
[5]
  Activity: inactive
Sindbis virus
  Activity: inactive
Yellow fever virus
  Activity: inactive
Punta Toro virus
  Activity: inactive
Coxsackievirus B4
  Activity: inactive
[6]
  Activity: inactive

## COc1cccc(N2C(N)=NC(N)=NC23CCNCC3)c1
Influenza A virus
  EC50: > 100 µM
Influenza B virus
  EC50: > 100 µM
[1]
  MCC: > 100 µM
MDCK
  CC50: > 100 µM
[2]
  EC50: > 100 µM
[3]
  MCC: > 100 µM
Vero
  Activity: Non-Toxic
Human alphaherpesvirus 1
  Activity: inactive
Human alphaherpesvirus 2
  Activity: inactive
Vaccinia virus
  Activity: inactive
Human adenovirus 2
  Activity: inactive
[4]
  Activity: inactive
Human coronavirus 229E
  Activity: inactive
Human respirovirus 3
  Activity: inactive
[5]
  Activity: inactive
Sindbis virus
  Activity: inactive
Yellow fever virus
  Activity: inactive
Punta Toro virus
  Activity: inactive
Coxsackievirus B4
  Activity: inactive
[6]
  Activity: inactive

## NC1=NC2(CCN(C(=O)C3CCC3)CC2)N(c2cccc(Cl)c2)C(N)=N1
Influenza A virus
  EC50: 35 µM
Influenza B virus
  EC50: 7.7 µM
[1]
  MCC: ≥ 20 µM
MDCK
  CC50: > 100 µM
[2]
  EC50: > 100 µM
[3]
  MCC: > 100 µM
Vero
  Activity: Non-Toxic
Human alphaherpesvirus 1
  Activity: inactive
Human alphaherpesvirus 2
  Activity: inactive
Vaccinia virus
  Activity: inactive
Human adenovirus 2
  Activity: inactive
[4]
  Activity: inactive
Human coronavirus 229E
  Activity: inactive
Human respirovirus 3
  Activity: inactive
[5]
  Activity: inactive
Sindbis virus
  Activity: inactive
Yellow fever virus
  Activity: inactive
Punta Toro virus
  Activity: inactive
Coxsackievirus B4
  Activity: inactive
[6]
  Activity: inactive

## CCCN1C(N)=NC(N)=NC12CCN(C(=O)NCCC(=O)OCC)CC2
Influenza A virus
  EC50: > 100 µM
Influenza B virus
  EC50: > 100 µM
[1]
  MCC: > 100 µM
MDCK
  CC50: > 100 µM
[2]
  EC50: > 100 µM
[3]
  MCC: > 100 µM
Vero
  Activity: Non-Toxic
Human alphaherpesvirus 1
  Activity: inactive
Human alphaherpesvirus 2
  Activity: inactive
Vaccinia virus
  Activity: inactive
Human adenovirus 2
  Activity: inactive
[4]
  Activity: inactive
Human coronavirus 229E
  Activity: inactive
Human respirovirus 3
  Activity: inactive
[5]
  Activity: inactive
Sindbis virus
  Activity: inactive
Yellow fever virus
  Activity: inactive
Punta Toro virus
  Activity: inactive
Coxsackievirus B4
  Activity: inactive
[6]
  Activity: inactive

## COCCN1C(N)=NC(N)=NC12CCN(C(=O)Nc1ccc(OC)cc1)CC2
Influenza A virus
  EC50: > 100 µM
Influenza B virus
  EC50: > 100 µM
[1]
  MCC: > 100 µM
MDCK
  CC50: > 100 µM
[2]
  EC50: > 100 µM
[3]
  MCC: > 100 µM
Vero
  Activity: Non-Toxic
Human alphaherpesvirus 1
  Activity: inactive
Human alphaherpesvirus 2
  Activity: inactive
Vaccinia virus
  Activity: inactive
Human adenovirus 2
  Activity: inactive
[4]
  Activity: inactive
Human coronavirus 229E
  Activity: inactive
Human respirovirus 3
  Activity: inactive
[5]
  Activity: inactive
Sindbis virus
  Activity: inactive
Yellow fever virus
  Activity: inactive
Punta Toro virus
  Activity: inactive
Coxsackievirus B4
  Activity: inactive
[6]
  Activity: inactive

## CC(C)(C)OC(=O)N1CCC2(CC1)N=C(N)N=C(N)N2c1cccc(Cl)c1
Influenza A virus
  EC50: 11 µM
Influenza B virus
  EC50: 24 µM
[1]
  MCC: ≥ 20 µM
MDCK
  CC50: > 100 µM
[2]
  EC50: > 100 µM
[3]
  MCC: > 100 µM
Vero
  Activity: Non-Toxic
Human alphaherpesvirus 1
  Activity: inactive
Human alphaherpesvirus 2
  Activity: inactive
Vaccinia virus
  Activity: inactive
Human adenovirus 2
  Activity: inactive
[4]
  Activity: inactive
Human coronavirus 229E
  Activity: inactive
Human respirovirus 3
  Activity: inactive
[5]
  Activity: inactive
Sindbis virus
  Activity: inactive
Yellow fever virus
  Activity: inactive
Punta Toro virus
  Activity: inactive
Coxsackievirus B4
  Activity: inactive
[6]
  Activity: inactive

## COCCN1C(N)=NC(N)=NC12CCN(C(=O)C1CC1)CC2
Influenza A virus
  EC50: > 100 µM
Influenza B virus
  EC50: > 100 µM
[1]
  MCC: > 100 µM
MDCK
  CC50: > 100 µM
[2]
  EC50: > 100 µM
[3]
  MCC: > 100 µM
Vero
  Activity: Non-Toxic
Human alphaherpesvirus 1
  Activity: inactive
Human alphaherpesvirus 2
  Activity: inactive
Vaccinia virus
  Activity: inactive
Human adenovirus 2
  Activity: inactive
[4]
  Activity: inactive
Human coronavirus 229E
  Activity: inactive
Human respirovirus 3
  Activity: inactive
[5]
  Activity: inactive
Sindbis virus
  Activity: inactive
Yellow fever virus
  Activity: inactive
Punta Toro virus
  Activity: inactive
Coxsackievirus B4
  Activity: inactive
[6]
  Activity: inactive

## COCCN1C(N)=NC(N)=NC12CCN(C(=O)NC1CCC(C)CC1)CC2 (stereo not given)
Influenza A virus
  EC50: > 100 µM
Influenza B virus
  EC50: > 100 µM
[1]
  MCC: > 100 µM
MDCK
  CC50: > 100 µM
[2]
  EC50: > 100 µM
[3]
  MCC: > 100 µM
Vero
  Activity: Non-Toxic
Human alphaherpesvirus 1
  Activity: inactive
Human alphaherpesvirus 2
  Activity: inactive
Vaccinia virus
  Activity: inactive
Human adenovirus 2
  Activity: inactive
[4]
  Activity: inactive
Human coronavirus 229E
  Activity: inactive
Human respirovirus 3
  Activity: inactive
[5]
  Activity: inactive
Sindbis virus
  Activity: inactive
Yellow fever virus
  Activity: inactive
Punta Toro virus
  Activity: inactive
Coxsackievirus B4
  Activity: inactive
[6]
  Activity: inactive

## CCCN1C(N)=NC(N)=NC12CCN(C(=O)C1CC1)CC2
Influenza A virus
  EC50: > 100 µM
Influenza B virus
  EC50: > 100 µM
[1]
  MCC: > 100 µM
MDCK
  CC50: > 100 µM
[2]
  EC50: > 100 µM
[3]
  MCC: > 100 µM
Vero
  Activity: Non-Toxic
Human alphaherpesvirus 1
  Activity: inactive
Human alphaherpesvirus 2
  Activity: inactive
Vaccinia virus
  Activity: inactive
Human adenovirus 2
  Activity: inactive
[4]
  Activity: inactive
Human coronavirus 229E
  Activity: inactive
Human respirovirus 3
  Activity: inactive
[5]
  Activity: inactive
Sindbis virus
  Activity: inactive
Yellow fever virus
  Activity: inactive
Punta Toro virus
  Activity: inactive
Coxsackievirus B4
  Activity: inactive
[6]
  Activity: inactive

## COCCN1C(N)=NC(N)=NC12CCN(C(=O)c1cccn1C)CC2
Influenza A virus
  EC50: > 100 µM
Influenza B virus
  EC50: > 100 µM
[1]
  MCC: > 100 µM
MDCK
  CC50: > 100 µM
[2]
  EC50: > 100 µM
[3]
  MCC: > 100 µM
Vero
  Activity: Non-Toxic
Human alphaherpesvirus 1
  Activity: inactive
Human alphaherpesvirus 2
  Activity: inactive
Vaccinia virus
  Activity: inactive
Human adenovirus 2
  Activity: inactive
[4]
  Activity: inactive
Human coronavirus 229E
  Activity: inactive
Human respirovirus 3
  Activity: inactive
[5]
  Activity: inactive
Sindbis virus
  Activity: inactive
Yellow fever virus
  Activity: inactive
Punta Toro virus
  Activity: inactive
Coxsackievirus B4
  Activity: inactive
[6]
  Activity: inactive
